≈ marks a conversion by molar mass, not a printed value.
Tests used:
Format in all cases: functional
HeLa [1] = test: Inhibition of cell cycle traverse in human HeLa cells assessed as mitotic index at 25 ug/ml after 16 hrs; set-up: scale not given: the % may be the effect or the level left
Method in brief: (§1)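 HeLa cells (3.5 × 10^5) plated the day before in Eagle's MEM with 10% fetal calf serum and antibiotics. Drug added in the same medium with colcemid 0.05 µg/mL, incubated about 16 h. Cells trypsinized, cytocentrifuged onto slides, fixed in 3:1 MeOH-AcOH. Mitotic and interphase cells counted; mitotic index = % of total. Lower index means greater inhibition of cell cycle traverse.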

HeLa [2] = test: Inhibition of cell cycle traverse in human HeLa cells assessed as mitotic index at 50 ug/ml after 16 hrs; set-up: scale not given: the % may be the effect or the level left; method in brief: as §1
HeLa [3] = test: Inhibition of cell cycle traverse in human HeLa cells assessed as mitotic index at 12.5 ug/ml after 16 hrs; set-up: scale not given: the % may be the effect or the level left; method in brief: as §1
L1210 [4] = test: In-vivo antitumor activity against mouse L1210 cells at 20 mg/kg relative to control
L1210 [5] = test: In-vivo antitumor activity against mouse L1210 cells at 100 mg/kg relative to control
L1210 [6] = test: In-vivo antitumor activity against mouse L1210 cells at 60 mg/kg relative to control
HeLa [7] = test: Inhibition of cell cycle traverse in human HeLa cells assessed as mitotic index at 100 ug/ml after 16 hrs; set-up: scale not given: the % may be the effect or the level left
Method in brief: (§2)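 HeLa cells were plated at 3.5 × 10^5 per 35-mm dish in Eagle's MEM with 10% fetal calf serum and antibiotics the day before. They were then exposed to drug in the same medium with 0.05 µg/mL colcemid for 16 h. Cells were trypsinized, cytocentrifuged onto slides and fixed in 3:1 MeOH–AcOH. The read-out was the mitotic index, mitotic cells as a percentage of cells counted.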

HeLa [8] = test: Inhibition of cell cycle traverse in human HeLa cells assessed as mitotic index at 200 ug/ml after 16 hrs; set-up: scale not given: the % may be the effect or the level left; method in brief: as §2
L1210 [9] = test: In-vivo antitumor activity against mouse L1210 cells at 80 mg/kg relative to control
HeLa [10] = test: Growth inhibition of human HeLa cells; settings: read-out: ID50

Compound | Activity (HeLa [1]) [%] | Activity (HeLa [2]) [%] | Activity (HeLa [3]) [%] | T/C (L1210 [4]) [%] | T/C (L1210 [5]) [%] | T/C (L1210 [6]) [%] | Activity (HeLa [7]) [%] | Activity (HeLa [8]) [%] | T/C (L1210 [9]) [%] | ED50 (HeLa [10]) [µg/mL]
O=c1[nH]cc(F)c(=O)[nH]1 [FLUOROURACIL] | 35.8 | 31.7 | 45.7 | 153 | – | – | – | – | – | –
O=c1[nH]c(=O)n([C@@H]2OCC[C@H]2O)cc1F (relative stereo) | – | – | – | – | 96 | 108 | 64 | 34.7 | 98 | –
O=c1[nH]c(=O)n(C2CCCO2)cc1F (racemic) [TEGAFUR] | – | – | – | – | – | – | 60.3 | 36 | 102 | 200 (≈ 999 µM)
O=c1[nH]c(=O)n([C@H]2C[C@@H](O)CO2)cc1F (relative stereo) | – | – | – | – | 114 | 106 | 63.3 | 44 | 91 | –

Source: ChEMBL document CHEMBL3244426, “Synthesis and biological activities of ftorafur metabolites. 3'- and 4'-hydroxyftorafur” (1979)
